Bioassay records from PubChem.
TRPN1 ag: zebrafish TRPN1 channel agonists, primary screen, cell-based, HEK293, calcium fluorescence | hit rate 0.18% among 220,000 | activation, % at 3 µM | transient receptor potential cation channel N1 (TRPN1/NompC), Danio rerio | HEK293 zebrafish TRPN1-YFP, Fluo-8 calcium fluorescence; 100% = response to 87 µM carbachol;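 active = activation above its plate's cutoff, the mean activation of test wells on that plate plus 3 SD, cut at about 19% in these data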;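 note: 0% = DMSO alone and 100% = 87 µM carbachol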
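Material: zebrafish TRPN1-YFP in HEK293 cells. Doses: one dose of 3 µM, 0.3% DMSO. Incubation: dye 1 h 37 °C plus 30 min RT. Measured by: intracellular calcium fluorescence with Fluo-8.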
TAAR1 agonist: human TAAR1 agonists, primary screen, Fluo-8 calcium fluorescence, CHO RD-HGA16 cells | hit rate 0.99% among 360,000 | Trace amine-associated receptor 1 (Homo sapiens), Q96RJ0 | AID 624467, 2012 | vehicle wells 0%, saturating PEA agonist 100% | activation, % at 3 µM;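 active = activation above the mean activation of all test compounds in the run plus 3 SD, cut at about 38% in these data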
Target sequence (Q96RJ0 whole entry, looked up): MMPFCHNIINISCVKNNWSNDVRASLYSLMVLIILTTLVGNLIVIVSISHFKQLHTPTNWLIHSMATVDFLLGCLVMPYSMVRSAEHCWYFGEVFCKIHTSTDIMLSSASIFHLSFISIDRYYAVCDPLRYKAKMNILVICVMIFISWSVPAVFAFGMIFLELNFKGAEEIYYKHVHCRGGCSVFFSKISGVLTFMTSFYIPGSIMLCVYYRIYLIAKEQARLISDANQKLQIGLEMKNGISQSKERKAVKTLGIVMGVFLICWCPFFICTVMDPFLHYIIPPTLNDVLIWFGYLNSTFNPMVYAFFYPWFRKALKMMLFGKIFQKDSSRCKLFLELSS
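Benchmarks: low control DMSO, high control PEA (EC100); System: CHO RD-HGA16 cells carrying human TAAR1 plus Gα16; Detection: Fluo-8 fluorescence, 5 s baseline then 140 s kinetic read; Schedule: 17-24 h plating, Fluo-8 75 min 37 °C, 30 min RT; Read-out basis: % activation from peak over basal fluorescence ratio, DMSO-to-PEA scaled.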
TAAR1 antag: human TAAR1 antagonists, primary screen, Fluo-8 calcium fluorescence, CHO RD-HGA16 cells | antagonist | inhibition, % at 3 µM | hit rate 1.5% among 360,000;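 active = inhibition above a per-plate cutoff, the mean inhibition of test compounds on that plate plus 3 SD, cut at about 49% in these data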;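 note: 0% = DMSO plus EC80 beta-PEA response and 100% = DMSO alone without agonist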
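Material: RD-HGA16 CHO cells with stable hTAAR1 and Gα16; Dosing: single nominal final test compound concentration of 3 µM; Schedule: seeding 17-24 h prior, 75-min 37 °C, 30-min RT dye loading; Detection: kinetic Fluo-8 calcium fluorescence measurement; Measure: % inhibition from peak post-agonist over basal fluorescence ratio; Benchmarks: vehicle and agonist controls.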
LANA-H2A inh: blockers of LANA interaction with H2A/H2B – biochemical, FP readout, HTS, primary screen; Protein LANA1 (Human herpesvirus 8 type P (isolate GK18)), Q9QR71; cell-free LANA-H2A/H2B peptide, fluorescence polarization; inhibition, % (test concentration not listed); hit rate 0.6% among 320,000; AID 2629, 2010; in the data active = inhibition mostly above about 10%, no sharp cut-off; inactive = mostly below about 6.7%
TRPML3 ag: human TRPML3 channel agonists, primary screen, cell-based, HEK293 TRPML3-YFP, Fluo-8 calcium fluorescence, 3 µM. hit rate 0.29% among 220,000. 100% = the carbachol control signal. AID 1448, 2008. Mucolipin-3 (Homo sapiens), Q8TDD5. activation, % at 3 µM;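 active = activation above its plate's cutoff, the mean activation of the plate's test wells plus 3 SD, cut at about 12% in these data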;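 note: 0% = DMSO only wells and 100% = carbachol wells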
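Test system – HEK293 line with stable expression of human TRPML3-YFP channel · Control set – carbachol 87 µM final as high control (100%), DMSO as low control (0%) · Signal – Fluo-8 calcium dye fluorescence, ex 470-495, em 515-575 nm · Incubation – 1-h 37 °C dye load, 5-s basal, 120-s post-compound reads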
GPR7 antagonist: GPR7 receptor antagonists, primary screen, cell-based, fluorescence, single concentration | Neuropeptides B/W receptor type 1 (Homo sapiens), P48145 | GPR7-expressing cells, fluorescence antagonist assay | inhibition, % at 4.4 µM | hit rate 1.1% among 290,000; in the data active = inhibition above about 16%, passing the limit was not always enough;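 note: cells stimulated with the agonist NPW; 0% = agonist with vehicle and 100% = vehicle without agonist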
nonsel antag count: nonselective antagonists in TAAR1 counter-screen cells, counter-screen for hTAAR1 antagonist project, cell-based, fluorescence, calcium; hit rate 77% among 2,400; shares compounds with TAAR1 antag; counterscreen cell line, antagonist mode; inhibition, % at 3 µM; in the data active = inhibition above about 22%;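 note: CHO-Ga16 host cells stimulated with ATP at an EC80 level; 0% = agonist EC80 plus vehicle and 100% = vehicle without agonist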
TAAR1 ant conf: human TAAR1 antagonists, retest of hits, confirmation, cell-based, fluorescence. shares compounds with TAAR1 antag. TAAR1-expressing cells, fluorescence antagonist read-out. inhibition, % at 3 µM. hit rate 40% among 2,400. AID 651785, 2012; in the data active = inhibition above about 49%;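 note: CHO-Ga16 host cells challenged with agonist PEA near its EC80; 0% = agonist at EC80 plus vehicle and 100% = vehicle with no agonist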
Ga16 nonsel ag: calcium activation in Ga16-expressing cells, counter-screen for TAAR1 antagonist project, cell-based, fluorescence | agonist counterscreen | activation, % at 3 µM | hit rate 18% among 2,400 | AID 651953, 2012 | shares compounds with TAAR1 antag; in the data active = activation above about 12%;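 note: 0% = vehicle wells and 100% = saturating stimulus response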
TAAR1 ag counter: TAAR1 activation by candidate antagonists – cell-based, fluorescence, counter-screen for TAAR1 antagonist project; shares compounds with TAAR1 antag; hTAAR1 cell line, agonist mode; activation, % at 3 µM; hit rate 2% among 2,400; in the data active = activation above about 37%;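 note: CHO cells stably expressing TAAR1 with calcium dye readout; 0% = DMSO vehicle and 100% = full agonist response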
* marks the source's active call; other numbers are inactive results; . = no result given. A selection: hits, their analogues and other compounds. The true share with any hit is near 3.4%.

SMILES	TRPN1 ag	TAAR1 agonist	TAAR1 antag	LANA-H2A inh	TRPML3 ag	GPR7 antagonist	nonsel antag count	TAAR1 ant conf	Ga16 nonsel ag	TAAR1 ag counter
Nc1nc(Cl)cc(N2CCOCC2)n1	0	12	-7	5	0	-7	.	.	.	.
COc1ccc(CC(=O)Nc2cccc(-c3csc(C)n3)c2)cc1	0	2	8	3	0	-10	.	.	.	.
O=C(c1ccc(COc2ccccc2Cl)o1)N1CCN(Cc2ccc3c(c2)OCO3)CC1	1	9	30	-2	-1	13	.	.	.	.
C(=N\Nc1nc(Nc2ccccc2)nc(Nc2ccccc2)n1)/c1cccnc1	-1	9	57*	0	0	-1	25*	46	5	1
CCCn1c(N)c(C(=O)CN(C)CC(=O)Nc2c(Cl)cccc2Cl)c(=O)[nH]c1=O	.	1	-2	0	.	.	.	.	.	.
CCCN1C(=O)c2cc(C(=O)Nc3ccccc3OC)ccc2C1Nc1ccccc1OC (centres undefined)	2	8	60*	1	1	-8	29*	43	5	4
O=C(NCCO)c1cccc(Nc2nc(-c3ccccc3)c3cc(Cl)ccc3n2)c1	0	10	49*	4	1	-20	30*	37	5	14
COc1ccc(N(C)S(=O)(=O)c2cccc(C(=O)Nc3nc(C)c(C(C)=O)s3)c2)cc1	.	27	62*	5	.	.	38*	57*	15*	13
CC(=O)OC1CC2C(C)(C)C(=O)C=CC2(C)C2CCC3(C)C(c4ccoc4)OC(=O)C4OC43C12C (centres undefined)	.	6	-13	.	.	.	.	.	.	.
CN(c1ccccc1)S(=O)(=O)c1cccc(NC(=O)c2cc(=O)c3ccccc3o2)c1	1	19	74*	-5	1	-4	40*	57*	12*	7
COc1ccc(C2CC(=O)C(c3ccccc3OC)=CN2Cc2ccccc2)cc1 (centres undefined)	.	6	56*	.	.	.	21	37	5	5
O=C(Nc1ccc2c(c1)CCCN2C(=O)c1ccccc1)c1ccccc1Br	.	9	66*	-2	.	-6	31*	47	11	7
CC(C)(C)N1C(=O)c2ccc(C(=O)Nc3nccs3)cc2C1=O	0	12	49*	2	0	-11	13	37	6	2
O=C(Cc1ccccc1[N+](=O)[O-])N1CCN(c2ccc(F)cc2)CC1	1	1	14	0	1	-5	.	.	.	.
Cc1ccc(C(=O)NCC(=O)OCC(=O)/C=C2\N(C)c3ccccc3C2(C)C)cc1C	-1	3	58*	5	-2	-6	29*	41	6	8
OC(CNC1CCCC1)COc1ccc(-c2ccccc2)cc1 (centres undefined)	2	13	1	-4	2	3	.	.	.	.
CN(C(=O)COc1cc(=O)n(C)c2ccccc12)c1cccc(Cl)c1	0	-1	-17	4	-1	13	.	.	.	.
